Consider 36 sequences from the array DNA melting data of Ke et al. (doi:10.1101/2024.01.08.574731).

The nature of data set [1]: folding enthalpy; higher = less favourable; fluorescence melt of hairpins on a sequencing array, two-state fit. The conditions noted are these: sodium 0.088 M. The method, boiled down: (§1)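 Library hairpins on a sequenced MiSeq flow cell carried annealed Cy3 and quencher oligos, and their Cy3 fluorescence was imaged in 50 mM Na-HEPES pH 8.0 with 25 mM NaCl, in 2.5 °C steps up to 60 °C. Signals were normalised to Cy3 before quenching and to control constructs. Melting temperature and folding enthalpy were obtained from bootstrapped two-state fits, combined by inverse-variance weighting across four replicates, and the fitted temperatures were then raised by 9.35 °C to match UV melts.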

The nature of data set [2]: melting temperature; fluorescence melt of hairpins on a sequencing array, two-state fit, raised by 9.35 °C to match UV melts. The conditions noted are these: sodium 0.088 M. Put shortly: as §1

As for GGTGCTGGAAACGGCACC (((((.(....).))))), in data set [1], the folding enthalpy was -45.8 kcal/mol. Moreover, the Tm in data set [2] was 62.9 °C.

For the sequence GGTGCTGGAAACGGCATC (.(((.(....).))).), the folding enthalpy in data set [1] is -25.4 kcal/mol. Further, the Tm in data set [2] was determined as 44.2 °C.

For GGTGGAGCGAAAGCTACC (((..(((....)))))), the folding enthalpy in data set [1] was -13.7 kcal/mol. The Tm in data set [2] turned out to be 44.1 °C.

GGTGGAGGAAACTCCGCC ((.((((....)))).)): the folding enthalpy in data set [1] is -46 kcal/mol. In addition, the Tm in data set [2] was 57.8 °C.

GGTGGCGAAAGCCCACC ((((((....))).))): in data set [1], the folding enthalpy is -17.5 kcal/mol. The Tm in data set [2] was 61.7 °C.

For GGTGGCGAAAGCCGACC ((((((....))).))), the folding enthalpy in data set [1] is -17.6 kcal/mol. Also, the Tm in data set [2] amounted to 59.6 °C.

As for GGTGGCGAAAGCCGTACC ((((((....)))..))), the folding enthalpy in data set [1] is -13.3 kcal/mol. The Tm in data set [2] is 44.7 °C.

On to GGTGGCGAAAGCCTCACC ((((((....)))..))), for which the folding enthalpy in data set [1] was -12.7 kcal/mol. Moreover, the Tm in data set [2] came out at 45.2 °C.

As for GGTGGCGAAAGCCTTACC ((((((....)))..))), in data set [1], the folding enthalpy was -14 kcal/mol. Further, the Tm in data set [2] was determined as 40.2 °C.

In the case of GGTGGCGGAAACGCTACC (((.(((....))).))), the folding enthalpy in data set [1] is -39.8 kcal/mol. Besides, the Tm in data set [2] is 59.9 °C.

Turning to GGTGGGAAACCACC (((((....))))), the folding enthalpy in data set [1] was -24.4 kcal/mol. Further, the Tm in data set [2] came out at 62.4 °C.

Consider GGTGGGCGAAAGCCGACC (((.(((....))).))), for which, in data set [1], the folding enthalpy was -19.6 kcal/mol. Also, the Tm in data set [2] came to 61.9 °C.

GGTGGTCCGAAAGGAACC (((..(((....)))))): the folding enthalpy in data set [1] was -14.1 kcal/mol. Besides, in data set [2], the Tm stood at 48.9 °C.

Regarding GGTGGTCGAAAGACAACC (((.(((....))).))), the folding enthalpy in data set [1] is -39.2 kcal/mol. Moreover, the Tm in data set [2] was 55.6 °C.

For the sequence GGTGGTGAAAACCACC ((((((....)))))), the folding enthalpy in data set [1] was -32.5 kcal/mol. For the same sequence, the Tm in data set [2] was 68.2 °C.

Turning to GGTGGTGGAAACGCCACC (((((.(....).))))), in data set [1], the folding enthalpy was -35.4 kcal/mol. Besides, the Tm in data set [2] turned out to be 63.5 °C.

As for GGTGGTGGAAACGCCATC (.(((.(....).))).), the folding enthalpy in data set [1] was -22.8 kcal/mol. For the same sequence, in data set [2], the Tm came out at 46.6 °C.

As for GGTGTAGGAAACTACACC (((((((....))))))), the folding enthalpy in data set [1] is -44.8 kcal/mol. The Tm in data set [2] stood at 60.4 °C.

Consider GGTGTAGGAAACTACGTC (..((((....))))..), for which the folding enthalpy in data set [1] is -9.53 kcal/mol. Besides, in data set [2], the Tm was determined as 29.8 °C.

Consider GGTGTCCGAAAGGAGACC (((.(((....))).))), for which the folding enthalpy in data set [1] was -42.9 kcal/mol. In addition, the Tm in data set [2] worked out at 58.3 °C.

Turning to GGTGTCCGAAAGGATACC (((.(((....))).))), the folding enthalpy in data set [1] was -41.5 kcal/mol. Further, in data set [2], the Tm was 59.9 °C.

For the sequence GGTGTCGAAAGACAACC ((((((....))).))), the folding enthalpy in data set [1] is -26.1 kcal/mol. The Tm in data set [2] is 55.7 °C.

For GGTGTCGAAAGACCACC ((((((....))).))), the folding enthalpy in data set [1] was -27.6 kcal/mol. Besides, the Tm in data set [2] was found to be 49.7 °C.

For the sequence GGTGTCGAAAGACCGACC ((((((....)))..))), the folding enthalpy in data set [1] was -14.9 kcal/mol. For the same sequence, in data set [2], the Tm was 39.1 °C.

On to GGTGTCGAAAGACTAACC ((((((....)))..))), for which the folding enthalpy in data set [1] was -20.9 kcal/mol. In data set [2], the Tm was found to be 40.4 °C.

Turning to GGTGTCGAAAGACTTACC ((((((....)))..))), the folding enthalpy in data set [1] is -17.7 kcal/mol. Besides, in data set [2], the Tm turned out to be 37.4 °C.

GGTGTCGCGAAAGCGACC (((..(((....)))))): in data set [1], the folding enthalpy was -7.75 kcal/mol. Further, the Tm in data set [2] is 54 °C.

Turning to GGTGTCGGAAACGATACC (((.(((....))).))), the folding enthalpy in data set [1] was -52 kcal/mol. For the same sequence, the Tm in data set [2] was 54.4 °C.

As to GGTGTCTCGAAAGAGACC (((..(((....)))))), the folding enthalpy in data set [1] is -12.3 kcal/mol. In addition, the Tm in data set [2] amounted to 49.4 °C.

For GGTGTGACGAAAGTCACC (((..(((....)))))), the folding enthalpy in data set [1] was -7.87 kcal/mol. Moreover, the Tm in data set [2] was found to be 43.6 °C.

Regarding GGTGTGCCGAAAGGCACC (((..(((....)))))), the folding enthalpy in data set [1] was -7.6 kcal/mol. Further, in data set [2], the Tm was determined as 49.7 °C.

For GGTGTGGGAAACCGCACC ((((.((....)).)))), the folding enthalpy in data set [1] is -42.9 kcal/mol. Moreover, the Tm in data set [2] worked out at 60.4 °C.

Turning to GGTGTGGGAAACTACACC (((((.(....).))))), the folding enthalpy in data set [1] was -46.6 kcal/mol. In addition, the Tm in data set [2] is 52.6 °C.

For the sequence GGTGTTCGAAAGAAAACC (((.(((....))).))), in data set [1], the folding enthalpy was -25.3 kcal/mol. Moreover, the Tm in data set [2] was found to be 45.2 °C.

As for GGTGTTCGAAAGAAGACC (((.(((....))).))), the folding enthalpy in data set [1] is -40.4 kcal/mol. Also, the Tm in data set [2] worked out at 50.5 °C.

On to GGTGTTCGAAAGAATACC (((.(((....))).))), for which the folding enthalpy in data set [1] was -45.6 kcal/mol. In addition, the Tm in data set [2] amounted to 53.6 °C.
